# Laboratory results: ChEMBL document CHEMBL1126900, “Transformation of heterocyclic reversible monoamine oxidase-B inactivators into irreversible inactivators by N-methylation” (J Med Chem, 1993)
# pKi: −log10 of the molar value.
# Molecular target: T1, Amine oxidase [flavin-containing] B (Bos taurus, UniProt P56560)
# T1 sequence (P56560 whole entry): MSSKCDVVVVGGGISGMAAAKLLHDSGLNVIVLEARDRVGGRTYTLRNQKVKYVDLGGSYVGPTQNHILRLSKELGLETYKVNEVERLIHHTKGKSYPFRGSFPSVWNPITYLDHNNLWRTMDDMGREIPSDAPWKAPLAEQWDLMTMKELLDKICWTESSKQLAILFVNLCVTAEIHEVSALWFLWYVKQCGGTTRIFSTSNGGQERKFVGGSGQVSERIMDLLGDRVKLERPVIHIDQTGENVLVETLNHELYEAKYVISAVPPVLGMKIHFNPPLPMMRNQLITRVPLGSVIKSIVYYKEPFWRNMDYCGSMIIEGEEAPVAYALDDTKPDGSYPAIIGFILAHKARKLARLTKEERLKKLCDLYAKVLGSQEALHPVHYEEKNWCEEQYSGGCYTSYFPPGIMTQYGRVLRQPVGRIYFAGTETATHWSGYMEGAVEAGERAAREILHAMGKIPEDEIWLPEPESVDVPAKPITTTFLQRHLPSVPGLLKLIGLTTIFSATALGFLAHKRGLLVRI
# Experiment: Kinetic constant for inactivation of MAO B from replot of half-lives of inactivation
# Conditions: for kinact: cattle
# Summary of the method: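 Bovine liver MAO-B (specific activity 4–6 units/mg) preincubated at 25 °C with inactivator hydrochloride at various concentrations, or none (control), in 100 mM potassium phosphate pH 7.40 with 2.0 mM glutathione. Aliquots taken periodically and assayed with 0.50 mM cinnamylamine in 100 mM Tris pH 9.0, 25 °C. Activity corrected against control. KI and kinact obtained by Kitz–Wilson replot of inactivation half-lives.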
SMILES,pKi,kinact [s⁻¹]
COc1ccc(N2CC(CN)CC2=O)cc1 (stereo unspecified),2.17,1.12e-05
COc1ccc(N2CC(CN)OC2=O)cc1 (stereo unspecified),–,1.33e-05
COc1ccc(N2CC(CN(C)C)OC2=O)cc1 (stereo unspecified),1.88,5e-05
NCC1CN(c2ccc(OCc3cccc(Cl)c3)cc2)C(=O)O1 (stereo unspecified),4.17,0.00233
COc1ccc(C2CC(CN)OC2=O)cc1 (stereo unspecified),2.17,7.33e-05
CN(C)CC1CN(c2ccc(OCc3cccc(Cl)c3)cc2)C(=O)O1 (stereo unspecified),3.30,0.00137
COc1ccc([C@H]2C[C@@H](CN(C)C)OC2=O)cc1,0.70,0.000283
COc1ccc(N2CC(CN(C)C)CC2=O)cc1 (stereo unspecified),0.52,5.83e-05
CNCC1CC(=O)N(c2ccc(OC)cc2)C1 (stereo unspecified),1.30,5.83e-05
CNCC1CN(c2ccc(OC)cc2)C(=O)O1 (stereo unspecified),2.33,3.17e-05
CNCC1CN(c2ccc(OCc3cccc(Cl)c3)cc2)C(=O)O1 (stereo unspecified),3.70,0.000417
